pIC50: −log10 of the molar value.
What was measured:
[1] = tested on: MCF7; assay: Stimulation of MCF-7 cell proliferation at 10 nM; format: functional, Homo sapiens
Summary of the method: (§1)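 MCF-7 cells hormone-depleted 10 days, then seeded at 20 000 cells/cm² in phenol red-free RPMI with 2.5% charcoal-stripped FCS and held 5 days. Compound (ethanol/DMSO, ≤0.1% solvent) added day 5, refreshed day 8; sulforhodamine counts days 5 and 10; triplicate wells. % stimulation = (growth vs solvent controls ×100) − 100.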

[2] = tested on: MCF7; assay: Stimulation of MCF-7 cell proliferation at 1000 nM; format: functional, Homo sapiens; summary of the method: as §1
[3] = target: T1, Estrogen receptor (Homo sapiens) (UniProt P03372); assay: Affinity of sulfamate compound for human estrogen receptor alpha
T1 sequence (whole entry): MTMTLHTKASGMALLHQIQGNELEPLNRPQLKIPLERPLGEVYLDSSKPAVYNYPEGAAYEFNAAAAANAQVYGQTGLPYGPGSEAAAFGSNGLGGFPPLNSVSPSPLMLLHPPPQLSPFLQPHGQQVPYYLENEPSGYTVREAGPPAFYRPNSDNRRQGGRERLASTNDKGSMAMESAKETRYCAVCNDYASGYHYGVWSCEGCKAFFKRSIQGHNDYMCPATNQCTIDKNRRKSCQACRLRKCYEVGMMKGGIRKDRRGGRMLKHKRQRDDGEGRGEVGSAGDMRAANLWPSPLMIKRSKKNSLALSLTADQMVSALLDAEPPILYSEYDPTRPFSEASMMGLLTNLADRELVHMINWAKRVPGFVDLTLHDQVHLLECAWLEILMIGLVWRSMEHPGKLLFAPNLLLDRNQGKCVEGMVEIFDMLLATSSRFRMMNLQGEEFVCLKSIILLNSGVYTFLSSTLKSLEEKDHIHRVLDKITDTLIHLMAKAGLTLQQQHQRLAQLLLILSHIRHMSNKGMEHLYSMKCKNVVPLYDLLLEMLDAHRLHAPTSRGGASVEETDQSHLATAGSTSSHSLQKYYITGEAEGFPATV
Summary of the method: (§2)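 Fluorescence polarization competition with purified human ER; ER-α final 13 nM or ER-β final 10 nM, fluorescein-estradiol tracer 1 nM final. Compounds from DMSO or ethanol stocks, 0.5% (v/v) final solvent; room temperature 2–2.5 h; triplicate wells. Four-parameter logistic fit; ED50 = concentration giving polarization midway between +tracer/+ER and +tracer/−ER controls. Tested up to solubility limit.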

[4] = tested on: MCF7; assay: Stimulation of MCF-7 cell proliferation at 100 nM; format: functional, Homo sapiens; summary of the method: as §1
[5] = target: Estrogen receptor beta (Homo sapiens) (UniProt Q92731); assay: Affinity of sulfamate compound for human estrogen receptor beta; summary of the method: as §2
Chain of Estrogen receptor beta (Homo sapiens) (Q92731 whole entry): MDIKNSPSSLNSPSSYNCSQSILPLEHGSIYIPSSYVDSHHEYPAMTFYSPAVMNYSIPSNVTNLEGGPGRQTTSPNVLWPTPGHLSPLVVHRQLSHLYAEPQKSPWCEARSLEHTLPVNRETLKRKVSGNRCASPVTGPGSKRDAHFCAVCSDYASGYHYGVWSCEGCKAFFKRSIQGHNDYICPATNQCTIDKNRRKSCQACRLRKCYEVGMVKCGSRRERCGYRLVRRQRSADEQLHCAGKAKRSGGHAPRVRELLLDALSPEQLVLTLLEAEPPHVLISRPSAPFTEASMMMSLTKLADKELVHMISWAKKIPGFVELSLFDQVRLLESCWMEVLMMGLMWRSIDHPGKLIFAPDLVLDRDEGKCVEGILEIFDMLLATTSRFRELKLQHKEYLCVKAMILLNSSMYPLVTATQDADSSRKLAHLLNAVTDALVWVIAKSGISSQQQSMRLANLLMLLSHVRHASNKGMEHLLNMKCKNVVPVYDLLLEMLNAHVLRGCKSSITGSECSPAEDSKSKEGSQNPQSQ

[6] = target: Estrogen receptor beta (Homo sapiens) (UniProt Q92731)
[7] = target: T1, Estrogen receptor (Homo sapiens)
[8] = target: T2, Steryl-sulfatase (Homo sapiens, UniProt P08842); assay: Inhibition of steroid sulfatase
T2 sequence (P08842 whole entry): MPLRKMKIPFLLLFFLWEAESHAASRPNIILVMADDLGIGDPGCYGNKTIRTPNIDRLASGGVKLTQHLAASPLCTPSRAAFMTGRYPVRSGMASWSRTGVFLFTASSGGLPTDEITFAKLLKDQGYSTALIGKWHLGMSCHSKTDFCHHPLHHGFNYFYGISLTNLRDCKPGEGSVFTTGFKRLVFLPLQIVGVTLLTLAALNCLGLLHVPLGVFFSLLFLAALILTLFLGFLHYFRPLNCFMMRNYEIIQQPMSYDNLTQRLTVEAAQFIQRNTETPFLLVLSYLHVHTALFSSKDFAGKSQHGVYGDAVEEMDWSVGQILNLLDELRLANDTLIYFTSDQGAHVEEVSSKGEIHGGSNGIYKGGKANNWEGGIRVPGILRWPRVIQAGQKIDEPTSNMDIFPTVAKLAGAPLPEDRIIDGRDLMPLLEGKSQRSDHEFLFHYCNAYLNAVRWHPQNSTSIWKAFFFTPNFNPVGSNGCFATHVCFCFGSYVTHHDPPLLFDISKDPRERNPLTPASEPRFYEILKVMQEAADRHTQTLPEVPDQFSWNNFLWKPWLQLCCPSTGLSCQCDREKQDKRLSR
Summary of the method: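 Purified recombinant human STS; fluorimetric assay with 4-methylumbelliferone sulfate as substrate. IC50 by nonlinear regression; mean of triplicate determinations.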

ED50 [3]	ED50 [5]	ED50 [6]	ED50 [7]	pIC50 [8]	Compound	Stimulation [1]	Stimulation [2]	Stimulation [4]
2.6 µM	3.7 µM				C[C@]12CC[C@@H]3c4ccc(OS(N)(=O)=O)cc4CCC3[C@@H]1CCC2=O (single isomer, unassigned) [EMATE]	97%	123%	112%
		0.48 µM	0.21 µM		O=c1cc(C23CC4CC(CC(C4)C2)C3)sc2ccc(O)cc12			
		18 µM	4.8 µM		NS(=O)(=O)Oc1ccc2sc(C34CC5CC(CC(C5)C3)C4)cc(=O)c2c1	78%	120%	99%
		> 100 µM	> 50 µM		CCCCCCCCCc1cc(=O)c2cc(OS(N)(=O)=O)ccc2o1	0%	0%	0%
		> 100 µM	> 100 µM		CCCCCCCCCc1cc(=O)c2cc(O)ccc2o1			
> 100 µM	> 100 µM				NS(=O)(=O)Oc1ccc2oc(CCc3ccccc3)cc(=O)c2c1	16%	45%	33%
		14 µM	13 µM		NS(=O)(=O)Oc1ccc2c(c1)C(=O)CC(C13CC4CC(CC(C4)C1)C3)O2 (stereo unspecified)	79%	130%	90%
		47 µM	30 µM		CC1(C)C(c2cc(=O)c3cc(OS(N)(=O)=O)ccc3o2)C1(C)C	52%	120%	85%
		> 100 µM	> 100 µM		CC(C)(C)c1cc(=O)c2cc(OS(N)(=O)=O)ccc2o1	12%	100%	45%
		0.035 µM	0.1 µM		O=C1CC(C23CC4CC(CC(C4)C2)C3)Oc2ccc(O)cc21 (stereo unspecified)			
		> 30 µM	> 30 µM	8.25	NS(=O)(=O)Oc1ccc2oc(C34CC5CC(CC(C5)C3)C4)cc(=O)c2c1	71%	116%	88%
		1.4 µM	1.5 µM		O=c1cc(C23CC4CC(CC(C4)C2)C3)oc2ccc(O)cc12			
		> 30 µM	> 10 µM		NS(=O)(=O)Oc1ccc2oc(C3CCCCCCCCCCC3)cc(=O)c2c1	48%	118%	72%
		1.5 µM	0.8 µM		O=c1cc(C2CCCCCCCCCCC2)oc2ccc(O)cc12			
		0.011 µM			C[C@]12CC[C@@H]3c4ccc(O)cc4CC[C@H]3[C@@H]1CC[C@@H]2O [ESTRADIOL]	400%		
		2.6 µM	0.9 µM		CC1(C)C(c2cc(=O)c3cc(O)ccc3o2)C1(C)C			
		> 100 µM	> 30 µM		CCCCCCCCC(C)(C)c1cc(=O)c2cc(OS(N)(=O)=O)ccc2o1	0%	0%	0%
		> 100 µM	> 100 µM		CCCCCCCCC(C)(C)c1cc(=O)c2cc(O)ccc2o1			
		> 100 µM	> 100 µM		CCCCCC12CCC(CC1)C(c1cc(=O)c3cc(O)ccc3o1)C2 (stereo unspecified)			
		69 µM	64 µM		CC(C)(C)c1cc(=O)c2cc(O)ccc2o1			

Source: ChEMBL document CHEMBL1145899, “Estrogenic potential of 2-alkyl-4-(thio)chromenone 6-O-sulfamates: potent inhibitors of human steroid sulfatase” (J Med Chem, 2003)
